We go through two molecules from ChEMBL document CHEMBL1125520, “Improved brain delivery of AZT using a glycosyl phosphotriester prodrug” (1992).

SMILES strings stand for the structures.

The species entered for assay [1] is Mus musculus. Kind of assay: In Vitro detection by Gray and Whittaker method for % of internalization by comparing with external nucleoside of 2000 nM/g. Format: functional. The method in brief:
(§1)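 Crude synaptosomes from three mouse brains were prepared by Gray–Whittaker homogenization in 10% sucrose buffered with 5 mM Tris-HCl, pH 7.4. The 7000g pellet was resuspended and incubated with each nucleoside at 3 mM for 15 min at 37 °C, stopped by cold 10-fold dilution and washed twice. Internal nucleoside was extracted in acetonitrile–water (3:1) and measured by HPLC.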

The test system of assay [2] is Mus musculus. Kind of assay: In Vivo detection in Mice brains after oral administration of 41.63 mg/kg detected in the form of AZT 5`-P after 0.5 hr. It is filed as functional.
The subject of assay [3] is Mus musculus. Kind of assay: In Vivo detection in Mice brains after oral administration of 41.63 mg/kg detected in the form of AZT after 1 hr. It is filed as functional.
Assay [4] has as its system Mus musculus. Kind of assay: In Vivo detection in Mice brains after oral administration of 41.63 mg/kg detected in the form of AZT after 24 hr. It is filed as functional.
Assay [5] has as its system Mus musculus. As to the kind of experiment: In Vivo detection in Mice plasma after oral administration of 41.63 mg/kg detected in the form of AZT 5`-P after 1 hr. It is filed as functional, organism-based. Set-up: dose 41.63 mg/kg.
In assay [6] the test system is Mus musculus. Kind of assay: In Vivo detection in Mice plasma after oral administration of 41.63 mg/kg detected in the form of AZT 5`-P after 24 hr. Format: functional, organism-based. Set-up: dose 41.63 mg/kg.
For assay [7], the system named is Mus musculus. Kind of assay: In Vivo detection in Mice plasma after oral administration of 41.63 mg/kg detected in the form of AZT 5`-P after 2 hr. Also on record: dose 41.63 mg/kg. It is filed as functional, organism-based.
The species entered for assay [8] is Mus musculus. Kind of assay: In Vitro detection by Gray and Whittaker method for the total internal nucleoside. It is filed as functional. The method in brief: as §1
For assay [9], the system named is Mus musculus. Kind of assay: In Vivo detection of total AZT in Mice brains after oral administration of 41.63 mg/kg after 48 hr. Format: functional. The method in brief:
(§2)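 Male Swiss mice (18–20 g) dosed orally with a 3 mM solution in […] vehicle; decapitated at 0.5–48 h. Brains were homogenized in acetonitrile-water (3:1), centrifuged at 6000g for 40 min at 4 °C, lyophilized, redissolved in water and filtered (0.45 µm). Reversed-phase C18 column-switching HPLC with diode-array detection; standard spiking; vehicle-fed controls. Three mice per point, triplicates.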

Assay [10] relates to Mus musculus. As to the kind of experiment: In Vivo detection of total AZT in Mice brains after oral administration of 41.63 mg/kg after 4 hr. It is filed as functional. The method in brief: as §2
For assay [11], the system named is Mus musculus. Kind of assay: In Vivo detection in Mice plasma after oral administration of 41.63 mg/kg detected in the form of AZT after 24 hr. It is filed as functional, organism-based. Also on record: dose 41.63 mg/kg.
In assay [12] the test system is Mus musculus. As to the kind of experiment: In Vivo detection in Mice plasma after oral administration of 41.63 mg/kg detected in the form of AZT phosphodiester 2 after 1 hr. Format: functional, organism-based. Also on record: dose 41.63 mg/kg.
For assay [13], the system named is Mus musculus. As to the kind of experiment: In Vivo detection in Mice plasma after oral administration of 41.63 mg/kg detected in the form of AZT phosphodiester 2 after 24 hr. Format: functional, organism-based. Set-up: dose 41.63 mg/kg.
The subject of assay [14] is Mus musculus. As to the kind of experiment: In Vivo detection in Mice plasma after oral administration of 41.63 mg/kg detected in the form of AZT phosphodiester 2 after 4 hr. Set-up: dose 41.63 mg/kg. It is filed as functional, organism-based.
The test system of assay [15] is Mus musculus. As to the kind of experiment: In Vivo detection in Mice plasma after oral administration of 41.63 mg/kg detected in the form of AZT phosphodiester 2 after 8 hr. It is filed as functional, organism-based. Set-up: dose 41.63 mg/kg.
Assay [16] deals with Mus musculus. Kind of assay: In Vivo detection in Mice plasma after oral administration of 41.63 mg/kg detected in the form of AZT after 1 hr. It is filed as functional, organism-based. Set-up: dose 41.63 mg/kg.
In assay [17] the test system is Mus musculus. As to the kind of experiment: In Vivo detection of total AZT in Mice brains after oral administration of 41.63 mg/kg after 1 hr. It is filed as functional. The method in brief:
as §2

In assay [18] the test system is Mus musculus. Kind of assay: In Vivo detection of total AZT in Mice plasma after oral administration of 41.63 mg/kg after 0.5 hr. It is filed as functional, organism-based. Also on record: dose 41.63 mg/kg. The method in brief: (§3)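 Male Swiss mice (18–20 g, six weeks old) given the test substance or vehicle ([…]) by gavage as a 3 mM solution (1.5 µmol/mouse). Aortic blood was collected into heparinized tubes at 0.5–48 h and centrifuged at 13000g for 10 min. Plasma was stored at -22 °C and analysed by HPLC. Three mice were used per time point, in triplicate. Values were not corrected for recovery.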

Assay [19] has as its system Mus musculus. Kind of assay: In Vivo detection of total AZT in Mice plasma after oral administration of 41.63 mg/kg after 1 hr. Format: functional, organism-based. Set-up: dose 41.63 mg/kg. The method in brief: as §3
For assay [20], the system named is Mus musculus. Kind of assay: In Vivo detection in Mice brains after oral administration of 41.63 mg/kg detected in the form of AZT 5`-P after 2 hr. Format: functional.
Assay [21] has as its system Mus musculus. Kind of assay: In Vivo detection in Mice brains after oral administration of 58.33 mg/kg detected in the form of AZT 5`-P after 0.5 hr. It is filed as functional.
In assay [22] the test system is Mus musculus. As to the kind of experiment: In Vivo detection in Mice brains after oral administration of 58.33 mg/kg detected in the form of AZT 5`-P after 4 hr. It is filed as functional.
In assay [23] the test system is Mus musculus. Kind of assay: In Vivo detection in Mice brains after oral administration of 58.33 mg/kg detected in the form of AZT after 1 hr. It is filed as functional.
Assay [24] deals with Mus musculus. As to the kind of experiment: In Vivo detection in Mice brains after oral administration of 58.33 mg/kg detected in the form of AZT after 4 hr. Format: functional.
Assay [25] deals with Mus musculus. As to the kind of experiment: In Vivo detection in Mice brains after oral administration of 58.33 mg/kg detected in the form of AZT phosphodiester 2 after 0.5 hr. Format: functional.
Assay [26] relates to Mus musculus. As to the kind of experiment: In Vivo detection in Mice brains after oral administration of 58.33 mg/kg detected in the form of AZT phosphodiester 2 after 1 hr. It is filed as functional.
Assay [27] deals with Mus musculus. Kind of assay: In Vivo detection in Mice plasma after oral administration of 20 mg/kg detected in the form of AZT phosphodiester 2 after 0.5 hr. It is filed as functional, organism-based. Also on record: dose 20 mg/kg.
The test system of assay [28] is Mus musculus. Kind of assay: In Vivo detection in Mice plasma after oral administration of 58.33 mg/kg detected in the form of AZT 5`-P after 2 hr. Set-up: dose 58.33 mg/kg. Format: functional, organism-based.
Assay [29] has as its system Mus musculus. Kind of assay: In Vivo detection in Mice plasma after oral administration of 58.33 mg/kg detected in the form of AZT after 0.5 hr. Format: functional, organism-based. Also on record: dose 58.33 mg/kg.
Assay [30] concerns Mus musculus. As to the kind of experiment: In Vivo detection in Mice plasma after oral administration of 58.33 mg/kg detected in the form of AZT phosphodiester 3 after 24 hr. Format: functional, organism-based. Set-up: dose 58.33 mg/kg. The method in brief:
as §3

Assay [31] deals with Mus musculus. Kind of assay: In Vivo detection in Mice plasma after oral administration of 58.33 mg/kg detected in the form of AZT phosphodiester 3 after 48 hr. It is filed as functional, organism-based. Also on record: dose 58.33 mg/kg. The method in brief: as §3
Assay [32] deals with Mus musculus. Kind of assay: In Vivo detection in Mice brains after oral administration of 58.33 mg/kg detected in the form of AZT phosphodiester 3 after 4 hr. Format: functional.
Assay [33] deals with Mus musculus. Kind of assay: In Vivo detection in Mice plasma after oral administration of 58.33 mg/kg detected in the form of AZT after 2 hr. Format: functional, organism-based. Set-up: dose 58.33 mg/kg.
In assay [34] the test system is Mus musculus. Kind of assay: In Vivo detection in Mice plasma after oral administration of 58.33 mg/kg detected in the form of AZT after 8 hr. Set-up: dose 58.33 mg/kg. It is filed as functional, organism-based. The method in brief: as §3
For assay [35], the system named is Mus musculus. Kind of assay: In Vivo detection in Mice plasma after oral administration of 58.33 mg/kg detected in the form of AZT phosphodiester 2 after 2 hr. It is filed as functional, organism-based. Also on record: dose 58.33 mg/kg. The method in brief:
as §3

Assay [36] deals with Mus musculus. Kind of assay: In Vivo detection in Mice plasma after oral administration of 58.33 mg/kg detected in the form of AZT phosphodiester 2 after 8 hr. It is filed as functional, organism-based. Also on record: dose 58.33 mg/kg. The method in brief: as §3
The subject of assay [37] is Mus musculus. Kind of assay: In Vivo detection in Mice plasma after oral administration of 58.33 mg/kg detected in the form of AZT phosphodiester 3 after 4 hr. Set-up: dose 58.33 mg/kg. It is filed as functional, organism-based. The method in brief: as §3
Assay [38] has as its system Mus musculus. As to the kind of experiment: In Vivo detection of total AZT in Mice plasma after oral administration of 58.33 mg/kg after 2 hr. It is filed as functional, organism-based. Set-up: dose 58.33 mg/kg. The method in brief:
as §3

The species entered for assay [39] is Mus musculus. As to the kind of experiment: Concentration of external nucleoside in mouse brain. Format: functional. The method in brief: as §1

In turn, `Cc1cn([C@H]2C[C@H](N=[N+]=[N-])[C@@H](COP(=O)(O)OCCO[C@H]3O[C@H](CO)[C@@H](O)[C@H](O)[C@@H]3O)O2)c(=O)[nH]c1=O` had an Internalisation in the assay listed under Mus musculus [1] of 0.1%. The Brain content in the assay on Mus musculus [2] stood at 31 nmol/g; in the assay on Mus musculus [3], 1.9 nmol/g; in the assay with Mus musculus [4], 0.8 nmol/g; in the assay filed under Mus musculus [8], 8.3 nM/g; with Mus musculus [9], 51.8 nM ml-1; in the assay with Mus musculus [10], 68.1 nM ml-1. Further, the Brain content in the assay on Mus musculus [17] was 97.7 nmol/g; in the assay on Mus musculus [20], 19.8 nM ml-1. For the same molecule, the Plasma content came out at 20 nM ml-1 with Mus musculus [5]; 26.8 nM ml-1 in the assay with Mus musculus [6]; 15 nM ml-1 with Mus musculus [7]; 0 nM ml-1 in the assay on Mus musculus [11]; 5.2 nM ml-1 with Mus musculus [12]; 0 nM ml-1 with Mus musculus [13]. Also, the Plasma content in the assay on Mus musculus [14] was found to be 0 nM ml-1; with Mus musculus [15] it was 0 nM ml-1; with Mus musculus [16] it was 18.3 nM ml-1; in the assay with Mus musculus [18], 56.5 nM ml-1; in the assay with Mus musculus [19], 43.5 nM ml-1.

Take `CCCCCCCCCCCCCCCCOP(=O)(OCCO[C@H]1O[C@H](CO)[C@@H](O)[C@H](O)[C@@H]1O)OCC1OC(n2cc(C)c(=O)[nH]c2=O)CC1N=[N+]=[N-]` (stereo partly specified): in the assay listed under Mus musculus [1], the Internalisation was determined as 6.24%. Moreover, the Brain content in the assay with Mus musculus [21] was 36.7 nmol/g; in the assay on Mus musculus [22], 114 nmol/g; in the assay on Mus musculus [23] it was 1.5 nmol/g; with Mus musculus [24], 1 nmol/g; with Mus musculus [25], 0.3 nmol/g; with Mus musculus [26], 8.5 nmol/g. For the same molecule, the values for the Brain content in the assay filed under Mus musculus [8] and with Mus musculus [32] were 567.8 nM/g and 0 nM ml-1, respectively. For the same molecule, the Plasma content in the assay on Mus musculus [27] amounted to 0 nM ml-1; with Mus musculus [28] it was 4 nM ml-1; with Mus musculus [29], 1.6 nM ml-1; with Mus musculus [30] it was 0 nM ml-1; with Mus musculus [31], 0 nM ml-1; with Mus musculus [33] it was 1.4 nM ml-1. Besides, the Plasma content came to 8.6 nM ml-1 in the assay with Mus musculus [34]; 0 nM ml-1 in the assay with Mus musculus [35]; 0 nM ml-1 in the assay with Mus musculus [36]; 0 nM ml-1 with Mus musculus [37]; 5.4 nM ml-1 in the assay with Mus musculus [38]. Besides, in the assay filed under Mus musculus [39], the External nucleoside was found to be 9100 nM/g.
